From paper PMC11665415 (Neurobiology of Pain, 2024)
Entries after “also recorded” stand apart in the source; their conditions may differ. Like-named read-outs stand apart in the source and are kept apart here.

What was measured:
naïve mice [1] = assay: Mechanical and cold sensitivity in naïve mice; type: in vivo, mouse; conditions: male and female naïve mice, 30 mg/kg IP
Method in brief: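 Naïve male and female mice got test compound at 30 mg/kg IP in 30 % DMSO, with a 1 h wait before testing. Mechanical sensitivity measured with von Frey filaments by the up-down method. Cold sensitivity measured by applying an acetone drop to the hind paw.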

[2] = Snapshot/standard pharmacokinetics in CD-1 mice; type: in vivo, mouse; conditions: for half-life: male, CD-1, mouse, plasma
[3] = test system: voltage-gated calcium channels; type: cell-based, rat
SH-SY5Y cells = SH-SY5Y cells treated at 5 µM; ref Drewry et al., 2022; cited from earlier work
[4] = test system: capsaicin-induced mechanical allodynia; assay: Capsaicin pain model, mechanical allodynia; type: in vivo, mouse; conditions: 30 mg/kg IP
Method in brief: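 Mice got intraplantar capsaicin (12 µg in 10 µL; vehicle 80 % saline, 10 % ethanol, 10 % Tween80) in the left footpad under isoflurane. One h later: single IP dose of test compound at 30 mg/kg or vehicle (30 % DMSO). 50 % paw withdrawal threshold by von Frey up-down method, baseline then 0–4 h post-dose. AUC over 0–4 h. n = 8 per sex. Two-way ANOVA with Tukey; one-way ANOVA with Dunnett for AUC.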

[5] = test system: voltage-gated sodium channels; type: cell-based, rat; conditions: for Effect on density of sodium currents: acute application
potassium channels = assay: Whole-cell patch-clamp recordings of total potassium currents; type: cell-based, rat
Method in brief: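 Rat DRG neurons cultured in medium with 10 % FBS and 15 ng/ml NGF, on poly-D-lysine/laminin-coated coverslips at 37 °C, 5 % CO₂, and used within 24 h. Whole-cell patch clamp with test compound (10 µM) or 0.1 % DMSO in the external solution. Current density–voltage and peak current density (pA/pF) given as mean ± SEM.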

[6] = test system: SNI-induced mechanical allodynia; assay: Spared nerve injury; type: in vivo, mouse
Method in brief: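 On day 28 after spared nerve injury, 50 % paw withdrawal threshold measured by von Frey up-down method, at baseline and from 0 to 6 h after a single IP injection. Doses: 3, 10 and 30 mg/kg in males; 30 mg/kg in females; vehicle 30 % DMSO. AUC over 0–6 h. n = 8. Two-way ANOVA with Tukey; one-way ANOVA with Dunnett.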

[7] = test system: SNI-induced cold allodynia; assay: Spared nerve injury; type: in vivo, mouse; conditions: for SNI-induced cold allodynia, AUC between 0 and 6 h: day 28 post-SNI
PIKfyve = conditions: 403 wild-type human kinases; ref Drewry et al., 2022; cited from earlier work
naïve mice [8] = assay: Rotarod test of motor coordination in naïve mice; type: in vivo, mouse; conditions: male and female naïve mice, 30 mg/kg IP
Method in brief: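 Naïve male and female mice received test compound at 30 mg/kg IP, dissolved in 30 % DMSO. Motor coordination measured on the rotarod. A mouse that fell was placed back on the cylinder and the session continued.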

viral entry = conditions: 1 µM, multiple cell types; ref Drewry et al., 2022; cited from earlier work
[9] = Snapshot pharmacokinetics in Balb/C mice; type: in vivo, mouse; conditions: 10 or 30 mg/kg IP or PO, up to five hours after dosing

## CN(C)CC#Cc1ccc2[nH]c3c(c2c1)-c1nc(N)ncc1CCC3 [SGC-PIKFYVE-1]
naïve mice [1]
  Mechanical and cold sensitivity: did not induce changes
[2]; CD-1 mice, 10 mg/kg IP or PO, five-hour time course
  Oral bioavailability and in vivo stability (snapshot PK): exhibited oral bioavailability and remained relatively stable in vivo
[2]; CD-1 mice, 10 mg/kg IP or PO, no time points between 8 and 24 h
  Detectability in plasma over twenty-four hours: no longer detectable after eight hours
[2]; CD-1 mice, 30 mg/kg
  Adverse effects / tolerability: did not induce any adverse effects; also recorded: well tolerated
[2]; CD-1 mice, 30 mg/kg IP or PO
  Detectability in plasma over twenty-four hours: not detectable after eight hours
[2]; CD-1 mice, 30 mg/kg twice daily (BID) IP or PO
  Plasma concentration relative to cellular affinity for PIKfyve: well above its cellular affinity for PIKfyve
[2]; ip
  half-life: ~3.5 h
[2]; po, 30 mg/kg
  half-life: 3.5 h
[3]; 10 µM, vs 0.1 % DMSO
  Calcium current density and peak current: unaffected
[3]; total calcium currents, SGC-PIKFYVE-1 10 µM, DMSO control 0.99 ± 0.01
  Fast inactivation k: 0.98 ± 0.02
[3]; total calcium currents, SGC-PIKFYVE-1 10 µM, DMSO control 5.99 ± 0.64
  Activation k: 5.73 ± 0.58
[3]; total calcium currents, SGC-PIKFYVE-1 10 µM, DMSO control −4.68 ± 0.73
  Activation V0.5 (mV): −4.31 ± 0.67 mV
[3]; total calcium currents, SGC-PIKFYVE-1 10 µM, DMSO control −36.91 ± 0.73
  Fast inactivation V0.5 (mV): −34.76 ± 1.79 mV
[3]; total calcium currents, SGC-PIKFYVE-1 10 µM, DMSO control −107.71 ± 14.20
  IV curve Peak/density (pA/pF): −113.06 ± 13.24 pA/pF
SH-SY5Y cells
  Lysosomal homeostasis: impacted lysosomal homeostasis
[4]; female mice
  Capsaicin-induced nociceptive behaviors: able to reduce the nociceptive behaviors
[4]; male mice, 1 h after intraplantar capsaicin
  Duration of reduction of capsaicin-induced allodynia: 2 h
[5]; 10 µM, compared to the vehicle
  Voltage-dependence of activation: remained unchanged
[5]; 10 µM, vs vehicle
  Hyperpolarizing shift in the voltage-dependence of inactivation: 4 mV
[5]; SGC-PIKFYVE-1 1 µM, DMSO control 4.93 ± 0.44
  Activation k: 6.54 ± 0.66
[5]; SGC-PIKFYVE-1 1 µM, DMSO control −13.64 ± 1.53
  Fast inactivation k: −14.49 ± 1.69
[5]; SGC-PIKFYVE-1 1 µM, DMSO control −21.776 ± 0.50
  Activation V0.5 (mV): −21.09 ± 0.74 mV
[5]; SGC-PIKFYVE-1 1 µM, DMSO control −53.6 ± 1.56
  Fast inactivation V0.5 (mV): −51.69 ± 1.67 mV
[5]; SGC-PIKFYVE-1 10 µM, ProTxII set (Fig. 1), DMSO control 4.25 ± 0.42
  Activation k: 4.89 ± 0.56
[5]; SGC-PIKFYVE-1 10 µM, ProTxII set (Fig. 1), DMSO control −11.11 ± 0.74
  Fast inactivation k: −10.32 ± 0.73
[5]; SGC-PIKFYVE-1 10 µM, ProTxII set (Fig. 1), DMSO control −20.48 ± 0.48
  Activation V0.5 (mV): −20.11 ± 0.63 mV
[5]; SGC-PIKFYVE-1 10 µM, ProTxII set (Fig. 1), DMSO control −47.42 ± 0.79
  Fast inactivation V0.5 (mV): −51.51 ± 0.79 mV
[5]; SGC-PIKFYVE-1 10 µM, ProTxII set (Fig. 1), DMSO control −533.2 ± 42.99
  IV curve Peak/density (pA/pF): −348.7 ± 38.42 pA/pF
[5]; SGC-PIKFYVE-1 10 µM, VX-548 set (Fig. 2), DMSO control 3.70 ± 0.39
  Activation k: 3.73 ± 0.47
[5]; SGC-PIKFYVE-1 10 µM, VX-548 set (Fig. 2), DMSO control −12.25 ± 1.08
  Fast inactivation k: −10.25 ± 1.63
[5]; SGC-PIKFYVE-1 10 µM, VX-548 set (Fig. 2), DMSO control −24.61 ± 0.44
  Activation V0.5 (mV): −20.18 ± 0.55 mV
[5]; SGC-PIKFYVE-1 10 µM, VX-548 set (Fig. 2), DMSO control −52.39 ± 1.14
  Fast inactivation V0.5 (mV): −58.85 ± 1.79 mV
[5]; SGC-PIKFYVE-1 10 µM, VX-548 set (Fig. 2), DMSO control −358.2 ± 32.87
  IV curve Peak/density (pA/pF): −189.7 ± 47.11 pA/pF
[5]; 1 µM
  Effect on density of sodium currents: but not at 1 µM
[5]; 10 µM
  Effect on density of sodium currents: decrease in the density of sodium currents
Potassium channels; acute treatment, 10 μM, vs 0.1 % DMSO
  IK+ current or peak densities: did not alter
Potassium channels; total potassium currents, SGC-PIKFYVE-1 10 µM, DMSO control 184.90 ± 17.17
  IV curve Peak/density (pA/pF): 213.92 ± 21.52 pA/pF
[6]; female mice, 30 mg/kg IP
  SNI-induced tactile allodynia: reduced SNI-induced tactile
[6]; male neuropathic mice, 3, 10 and 30 mg/kg IP
  Antiallodynic effect (AUC 0-6 h), dose dependence: dose-dependent
[6]; male neuropathic mice, single IP injection 30 mg/kg, day 28 post-SNI
  Paw mechanical withdrawal threshold: increase of the paw mechanical withdrawal threshold for four hours
[7]; female mice, 30 mg/kg IP
  SNI-induced cold allodynia: reduced
  SNI-induced cold allodynia, AUC between 0 and 6 h: reversed SNI-induced cold allodynia
[7]; male mice, 30 mg/kg IP
  SNI-induced cold allodynia, AUC between 0 and 6 h: reversed SNI-induced cold allodynia
[7]; male mice, 3, 10 and 30 mg/kg IP
  SNI-induced cold allodynia: reduced SNI-induced cold allodynia for six hours in a dose-dependent manner
PIKfyve
  Kinome selectivity: highly selective for PIKfyve
naïve mice [8]
  Motor coordination (rotarod): did not induce changes
Viral entry
  Viral entry: inhibited viral entry
[9]
  Plasma concentration relative to cellular affinity for PIKfyve: maintained well above the cellular affinity for PIKfyve

## COc1c([C@H]2[C@H](C(=O)Nc3ccnc(C(N)=O)c3)O[C@@](C)(C(F)(F)F)[C@H]2C)ccc(F)c1F [VX-548, reference compound]
[5]; VX-548 5 nM, DMSO control 3.70 ± 0.39
  Activation k: 6.18 ± 0.88
[5]; VX-548 5 nM, DMSO control −12.25 ± 1.08
  Fast inactivation k: −9.98 ± 0.99
[5]; VX-548 5 nM, DMSO control −24.61 ± 0.44
  Activation V0.5 (mV): −19.51 ± 0.98 mV
[5]; VX-548 5 nM, DMSO control −52.39 ± 1.14
  Fast inactivation V0.5 (mV): −59.85 ± 1.10 mV
[5]; VX-548 5 nM, DMSO control −358.2 ± 32.87
  IV curve Peak/density (pA/pF): −200.5 ± 35.37 pA/pF

## Cc1cccc(/C=N/Nc2cc(N3CCOCC3)nc(OCCc3ccccn3)n2)c1 [apilimod, reference compound]
SH-SY5Y cells
  Lysosomal homeostasis: impacted lysosomal homeostasis

## ProTxII [reference compound]
[5]; ProTxII 5 nM, DMSO control 4.25 ± 0.42
  Activation k: 4.17 ± 0.49
[5]; ProTxII 5 nM, DMSO control −11.11 ± 0.74
  Fast inactivation k: −11.11 ± 1.15
[5]; ProTxII 5 nM, DMSO control −20.48 ± 0.48
  Activation V0.5 (mV): −14.89 ± 0.57 mV
[5]; ProTxII 5 nM, DMSO control −47.42 ± 0.79
  Fast inactivation V0.5 (mV): −53.17 ± 1.24 mV
[5]; ProTxII 5 nM, DMSO control −533.2 ± 42.99
  IV curve Peak/density (pA/pF): −207.3 ± 57.12 pA/pF
